Results published in paper PMC3793015 (Journal of agricultural and food chemistry, 2013).

What was measured:
MDM cells = assay: Cellular uptake and metabolism of α-MG; assay type: in vitro ADME, human; conditions: 24 h
Procedure, shortened: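 Monocytes came from buffy-coat mononuclear cells, isolated on Ficoll and by clumping, then differentiated 6 days with 50 ng/mL M-CSF (97% CD14/CD11b-positive). Compound (3.3 μM) was delivered in 100% FBS, diluted to 10% FBS in RPMI 1640, for 24 h. Activated cultures first had 100 ng/mL LPS for 4 h, then a PBS wash. Medium and cells were analysed separately by RP-HPLC, including conjugates; mean ± SD, n ≥ 5.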

RAW 264.7 cells = assay: Cellular uptake and metabolism of α-MG; assay type: in vitro ADME, murine
Procedure, shortened: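 RAW 264.7 cells, 2 days post-confluence, received 7.7 μM compound (DMSO stock into 10% FBS medium) for 24 h. LPS-activated cultures had 5 ng/mL LPS for 4 h, then a PBS wash, before compound. Cells and medium were collected together because some cells were nonadherent. Samples were extracted and analysed by RP-HPLC for free and glucuronidated/sulfated xanthones, as % of initial concentration.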

[1] = Stability of α-MG during incubation in cell-free culture media; assay type: physicochemical; conditions: for calculated rate of α-MG loss per hour: DMSO, 24 h incubation; for recovery of α-MG after 24 h incubation: Tween 40 micelles
Procedure, shortened: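 Compound was incubated cell-free for 24 h at 37 °C in RPMI, MEM, DMEM or McCoy's 5A, sampled at 0, 4, 8 and 24 h, extracted and analysed by RP-HPLC. Vehicles tested were: DMSO into medium without FBS or with 10% FBS (final DMSO <0.03%); Tween 40 micelles (final <0.02%) in DMEM or McCoy's; compound preincubated 48 h in 100% FBS, diluted 1:10 in RPMI 1640. Mean ± SD, n = 3 dishes.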

Caco-2 = assay: Cytotoxicity of α-MG; assay type: cell-based, human; conditions: read-out: IC50 (cytotoxicity); Caco-2, 4 h, Tween 40 delivery
Procedure, shortened: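 Cytotoxicity was judged by phase-contrast morphology and MTT reduction to formazan after exposure to increasing compound concentrations. Exposure was 24 h for RAW 264.7, MDM, HepG2 and HT-29, 8 h for PMA-differentiated THP-1, and 4 h for differentiated Caco-2. Delivery was DMSO into 10% FBS medium for RAW 264.7, THP-1 and HepG2; FBS-complexed compound at 10% FBS in RPMI 1640 for MDM; Tween 40 micelles for Caco-2 and HT-29.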

[2] = tested on: IL-8 secretion by enterocyte-like Caco-2 cells; assay: IL-8 secretion into basolateral medium; assay type: cell-based, human
Procedure, shortened: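 Caco-2 monolayers were differentiated 21–25 days post-confluence on Transwell inserts. Compound in Tween 40 micelles went into the apical compartment, and IL-1β was added basolaterally. IL-8 in basolateral medium was measured by ELISA, with and without IL-1β.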

THP-1 cells = assay: Cellular uptake and metabolism of α-MG; assay type: in vitro ADME, human
Procedure, shortened: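 THP-1 monocytes were differentiated with 100 nM PMA for 48 h, then exposed 24 h to 5.2 μM compound (DMSO stock into 10% FBS medium). Activated cultures were pre-exposed to 5 ng/mL LPS for 4 h and washed with PBS. Spent medium and cells were collected separately, extracted and analysed by RP-HPLC for free and glucuronidated/sulfated xanthones. Amounts are % of initial compound; mean ± SD, n ≥ 5.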

[3] = RAW 264.7, combined medium and cells, 7.7 μM, 24 h

COc1c(O)cc2oc3cc(O)c(CC=C(C)C)c(O)c3c(=O)c2c1CC=C(C)C [α-MG, α-mangostin]
free xanthones in spent medium, of initial α-MG (MDM cells; 3.3 μM, control): 57 ± 4% | free α-MG in cells, of total (MDM cells; 3.3 μM, control): 22 ± 5% | glucuronidated/sulfated conjugates of α-MG in cells, of total (MDM cells; 3.3 μM, control): 20 ± 10% | recovery of α-MG equivalents added (MDM cells): 99 ± 12% | recovery of α-MG (RAW 264.7 cells; RAW 264.7, 24 h incubation): 80 ± 6% | ratio of free to conjugated xanthones, activated vs control (RAW 264.7 cells; RAW 264.7, LPS treatment, data not shown): increased | free α-MG, of initial concentration (RAW 264.7 cells; [3]): 18 ± 3% | glucuronidated/sulfated conjugates, of initial concentration (RAW 264.7 cells; [3]): 61 ± 6% | calculated rate of α-MG loss per hour ([1]; DMEM lacking FBS, cell free): 3.2% | recovery of α-MG after 24 h incubation ([1]; DMEM without FBS, cell free): 110 ± 3 | stability of α-MG during 24 h incubation ([1]; DMSO stock added to media (RPMI 1640, MEM, DMEM) with 10% (v/v) FBS, cell free): 101 ± 6% | calculated rate of α-MG loss per hour ([1]; MEM lacking FBS, cell free): 4.0% | calculated rate of α-MG loss per hour ([1]; McCoy's 5A lacking FBS, cell free): 2.3% | recovery of α-MG after 24 h incubation ([1]; McCoy's medium without FBS, cell free): 108 ± 4 | calculated rate of α-MG loss per hour ([1]; RPMI lacking FBS, cell free): 2.7% | stability of α-MG after 24 h ([1]; added to 100% FBS diluted 1:10 (v:v) into RPMI 1640, cell free): 95 ± 8% | IC50 (Caco-2): > 80 µM | inhibition of IL-8 chemokine secretion ([2]; activated Caco-2, 15 μM pretreatment 4 h, IL-1β 5 ng/mL 16 h): 30–40% | effect on secretion of IL-8 ([2]; nonactivated Caco-2 cultures): not altered | xanthone in media, THP-1 (THP-1 cells; 0 h, amount of α-MG at start): 33710 ± 161 pmol/dish | intracellular profile table, α-MG at 0 h, THP-1 (THP-1 cells; 0 h, control cultures): 33710 ± 161 pmol/dish | intracellular xanthone, THP-1 (THP-1 cells; 24 h after addition of α-MG, control cultures, nd: not detected): 11439 ± 995 pmol/dish | intracellular ratio of free to conjugated xanthones, activated vs control (THP-1 cells; THP-1, 5 ng/mL LPS 4 h before α-MG, 24 h, p < 0.05): increased | free xanthones in cells, of initial α-MG (THP-1 cells; THP-1, 5.2 μM, 24 h, control): 20 ± 4% | free xanthones in spent medium, of initial α-MG (THP-1 cells; THP-1, 5.2 μM, 24 h, control): 40 ± 1% | phase II conjugates in cells, of initial α-MG (THP-1 cells; THP-1, 5.2 μM, 24 h, control): 14 ± 3% | recovery of xanthones, of α-MG added (THP-1 cells; THP-1, 24 h incubation): 75 ± 6%
